Measurements pooled from the literature.
Protocols differ between the studies behind these lines.
Target: Protein kinase C theta type (PRKCQ, Homo sapiens, UniProt Q04759)

| Structure (SMILES) | assay | conditions | measurement | result |
| --- | --- | --- | --- | --- |
| Cc1nn(C)cc1-c1nc2c(N3CCN(Cc4ccc(Cl)cc4)CC3)c(Cl)cnc2[nH]1 | binding, competition with immobilised ligand | 1 µM | remaining binding | 100% |
| N#CC1(c2ccccn2)CCN(Cc2cc(C(=O)O)c(=O)n3ccccc23)CC1 | cell-free assay, competition with immobilised ligand | 1 µM | remaining binding | 96% |
| Cn1cc(-c2cccc(N3CCc4c(sc5c4CC(C)(C)C5)C3=O)c2CO)cc(Nc2ccncn2)c1=O | enzyme activity, inhibitor | 1 µM | inhibition | -5% |
| CC(C)(C)c1cc(C=C(C#N)C#N)cc(Br)c1O | enzyme activity, inhibitor | 0.5 µM | remaining activity | 98% |
| Cn1cc(-c2cc(F)cc(N3CCn4c(cc5c4CCCC5)C3=O)c2CO)cc(Nc2ccc(N3CCN(C4COC4)CC3)cn2)c1=O | enzyme activity, inhibitor | 0.1 µM | inhibition | 0% |
| C#Cc1n[nH]c2c(-c3cn(C(C)c4ccccn4)c(=O)[nH]c3=O)cc(F)cc12 (stereo not shown) | enzyme activity, inhibitor | 1 µM | inhibition | 1.2% |
| O=c1[nH]c2ccccc2n1C1CCN(Cc2ccc(-c3[nH]c4cc5ncnc5cc4nc3-c3ccccc3)cc2)CC1 | cell-free assay | 0.5 µM | remaining signal | 96.4% |
| COc1ncccc1-c1cnn2ccc(N3CCN(C(=O)OC(C)C)CC3)nc12 | binding, competition with immobilised ligand | 1 µM | remaining binding | 100% |
| Cn1cncc1[C@@](O)(COc1ccc(C#N)cc1-c1ccc(OC(F)(F)F)cc1)c1ccc(C#N)cc1 | cell-free assay, competition with immobilised ligand | 1 µM | remaining binding | 100% |
| Nc1ncc(-c2nc(N3CCOCC3)nc(N3CCOCC3)n2)c(C(F)F)n1 | cell-free assay, competition with immobilised ligand | 10 µM | remaining binding | 37% |
